Experiments:
[1] = test system: Human Red Blood Cell (HRBC) membrane; test: HRBC membrane stabilization method; type: cell-based
How it was run: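 Human red blood cell membrane stabilization assay, run in quadruplicate with diclofenac as reference. Hemolysis in distilled water was taken as 100%. Protection was calculated as % inhibition of hemolysis = 100 × (OD control − OD sample)/OD control.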

[2] = test system: MCF-7 (human breast cancer); test: Anticancer MTT assay, breast cancer cells; type: cell-based
How it was run: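 MCF-7 cells grown in DMEM with 10% FBS, penicillin and streptomycin at 37°C in 5% CO₂. About 5000 cells/well were exposed to test compound at 50-500 µg/mL (1 mg/ml DMSO working solution, 0.45-micron filtered) for 24, 48 or 72 h. MTT was added for 2 h, then lysis buffer for 4 h, and A570 was read. Viability = mean OD/control OD × 100.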

Row | IC50 ([1]; Homo sapiens, Erythrocyte, read-out: HRBC membrane protection IC50) | SMILES | HRBC membrane average protection ([1]; n=4) | Relative percentage activity (anticancer) [2]
1 | 150 nM | O=C(O)Cc1ccccc1Nc1c(Cl)cccc1Cl [Diclofenac] | 82.15% | 
2 |  | COc1cccc2c1C(=O)c1c(O)c3c(c(O)c1C2=O)C[C@@](O)(C(=O)CO)C[C@@H]3O[C@H]1C[C@H](N)[C@H](O)[C@H](C)O1 [Doxorubicin] |  | 89.47 ± 2.87%
